SR-BI HDL uptake: mouse SR-BI HDL lipid transfer inhibition. Q61009. ldlA[mSR-BI] CHO cells, DiI-HDL uptake fluorescence, 3 h. inhibition, % at 12.5 µM. hit rate 0.96% among 320,000;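 active = mean replicate inhibition of at least 70% and a set share of replicates each scoring 70 or more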
CDK5 p35 inh: CDK5/p35 (human) kinase inhibition; Recombinant CDK5/p35, ADP-Glo luminescence, 60 min; Q00535+Q15078; hit rate 0.01% among 330,000; inhibition, % at 10 µM;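 active = highest replicate inhibition of at least 50% and at least 75% of replicates reaching 50%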
SR-BI DiI-HDL act: activators of SR-BI mediated HDL lipid uptake. CHO ldlA[mSR-BI] cells, DiI-HDL uptake fluorescence, 3 h; 100 = double the neutral-control signal. activation, % at 12.5 µM. hit rate 0.096% among 320,000;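 active = mean replicate activation of at least 60% and every replicate at or above 60%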
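Material – SR-BI-overexpressing, LDLR-lacking CHO cells · Medium – BSA-supplemented, HEPES-buffered Ham's F12, pH 7.4 · Doses – single concentration · Times – compound with DiI-HDL co-incubation, 3 h at 37 °C · Measured by – bottom-read fluorescence, 550/595 nm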
PKA-R1A activ: activators of PKA-R1A complex; P00514+P68181; PKA-R1A dissociation, Cy5-IP20 fluorescence polarization; scaled: DMSO 0%, 113 µM cGMP 100%; activation, % at 11.4 µM; hit rate 0.083% among 340,000; AID 504707;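 active = percent activation above the mean of all tested compounds plus 3 SD, cut at about 19% in these data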;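 also: higher means more PKAc released from R1A so a rise in polarization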
dFosB act: mouse delta FosB homodimer activation; activation, % at 25 µM; AID 493131; purified delta FosB, TAMRA-CDK5 oligo fluorescence polarization; percent of positive-control signal above neutral wells; hit rate 0.99% among 340,000; P13346;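 active = mean activation above about 17%, with every replicate also reaching it, limit read from the data, passing the limit was not always enough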
PKA-R2B act: activates the human PKA-R2B holoenzyme complex; P22694+P31323; PKA-R2B holoenzyme dissociation, Cy5-IP20 fluorescence polarization; R2B truncated from residue 108, S112A mutant; 0% DMSO only, 100% 113 µM cGMP; activation, % at 11.4 µM; hit rate 0.079% among 340,000;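 active = activation above a cutoff set at the mean over all compounds plus 3 SD, cut at about 18% in these data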;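 also: higher means more holoenzyme dissociation and a rise in polarization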
Target sequence (P31323 whole entry, looked up, other chains not shown, the tested form may be a part): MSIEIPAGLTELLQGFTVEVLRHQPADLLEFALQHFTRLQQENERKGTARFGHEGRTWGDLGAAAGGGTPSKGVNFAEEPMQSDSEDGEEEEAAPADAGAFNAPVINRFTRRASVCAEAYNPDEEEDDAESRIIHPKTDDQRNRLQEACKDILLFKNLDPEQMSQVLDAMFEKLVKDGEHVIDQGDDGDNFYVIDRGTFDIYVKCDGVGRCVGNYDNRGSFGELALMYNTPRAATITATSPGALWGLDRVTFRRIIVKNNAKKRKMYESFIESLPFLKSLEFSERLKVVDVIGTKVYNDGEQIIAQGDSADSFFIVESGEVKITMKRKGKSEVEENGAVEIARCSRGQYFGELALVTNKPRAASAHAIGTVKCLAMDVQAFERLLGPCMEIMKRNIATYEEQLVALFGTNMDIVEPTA
Of the large screens only hits and unclear results are named; the others gave an inactive call. This is a sample that favours compounds with a hit; in the whole collection about 2.1% have one here.

COc1cc(/C=C/c2sc3ccccc3[n+]2CCCS(=O)(=O)[O-])ccc1O	dFosB act 241.3
C/C(=N\Nc1ccc([N+](=O)[O-])cc1)c1cccc(N)c1	none
Nc1nc(SCC(=O)Nc2ccc([N+](=O)[O-])cc2)[nH]c(=O)c1NC(=O)c1ccc(Br)cc1	dFosB act 50
O=C(C1CC(=O)N(c2ccccc2)C1)N1CCN(c2ccc(F)cc2)CC1 (stereo not drawn)	none
CSCCC(=O)N1CCC(CCC(=O)NC2CC2)CC1	none
c1ccc(CSc2nnc3ccc(-c4ccncc4)nn23)cc1	none (no result: SR-BI HDL uptake, SR-BI DiI-HDL act)
O=C(Nc1ccccc1[N+](=O)[O-])C1COc2ccccc2O1 (stereo not drawn)	none
COc1ccccc1-c1oc2ccccc2c1-c1ccc2cc[nH]c2c1	SR-BI HDL uptake 80
COc1cccc(CNC(=O)C(=O)N2CCC3(CC2)OCCN3S(=O)(=O)c2ccc(C)cc2)c1	none
COc1ccc(C23CC4CC(CC(C4)C2)C3)cc1C(=O)NCCN(C)C	none
CCOc1ccc(NC(=O)CN(C)C(=O)CCCOc2ccc(Br)cc2)cc1OCC	SR-BI HDL uptake 83
Cc1ccc(C(=O)Nc2ccc(Br)c(C(F)(F)F)c2)cc1	SR-BI HDL uptake 72
COc1ccc(C(=O)NCC(=O)N/N=C/C(C)=C/c2ccccc2)cc1OC	none
O=C(CCSc1ccccc1)NCC1CCCO1 (stereo not drawn)	none
Cn1nc(-c2ccc(Cl)cc2)c2cc(C(=O)NCCCN3CCCC3)sc21	SR-BI HDL uptake 76
CC(=O)c1ccc(OCC(O)CN2CCN(S(=O)(=O)c3c(C)c(C)cc(C)c3C)CC2)cc1 (stereo not drawn)	SR-BI HDL uptake 85.6
COc1cccc(C(=O)/C=C2\Sc3ccccc3N2C)c1	SR-BI HDL uptake 83
CCOc1ncccc1C(=O)Nc1cc(S(=O)(=O)N2CCCCCC2)ccc1OC	none
O=c1[nH]c(N/N=C\c2ccc3c(c2)OCO3)nc2ccccc12	dFosB act 34
CC1(C)CC[C@]2(C(=O)O[C@@H]3OC(CO)[C@@H](O)[C@H](O)[C@H]3O)CC[C@]3(C)C(=CCC4[C@@]5(C)CC[C@H](O[C@@H]6OC(C(=O)O)[C@@H](O)[C@H](O)[C@H]6O)C(C)(C)C5CC[C@]43C)[C@@H]2C1 (stereo partly drawn)	none
NC(=S)N=Nc1c(O)n(C2OC(=O)c3ccccc32)c2ccccc12 (stereo not drawn)	dFosB act 26.2
COC(=O)C1OC(OC2CC[C@]3(C)C(CC[C@@]4(C)[C@@H]3CC=C3[C@@H]5CC(C)(C)CC[C@]5(C(=O)OC5OC(CO)C(O)C(O)C5O)CC[C@]34C)C2(C)C)C(O)C(O)C1O[C@H]1OCC(O)C(O)C1O (stereo partly drawn)	SR-BI DiI-HDL act 119
COc1ccc2sc(N(CCN(C)C)C(=O)/C=C/c3cccs3)nc2c1	dFosB act inconclusive
Cc1ccccc1NS(=O)(=O)c1cc(C(=O)Nc2cccc([N+](=O)[O-])c2)ccc1C	SR-BI HDL uptake 72
Cc1cc(C)c2c3c(oc2n1)C(=O)N(c1cccc(Cl)c1)CC(=O)N3	none
O=C(NNC(=O)c1ccccc1Cl)c1cccs1	none
COc1ccc(CCNC(=O)CCCn2c(=O)c3cccn3c3cccnc32)c(OC)c1	SR-BI HDL uptake 71.3
CC(C)Oc1ccc(C(=O)Nc2ccc(N3CCN(C(=O)c4ccco4)CC3)cc2)cc1	SR-BI HDL uptake 74
Cc1cc(-c2cc(-c3ccccc3)on2)nc(NC2CCCC2)n1	SR-BI HDL uptake 80.5
CC(OC(=O)c1cccc(-n2cnnn2)c1)C(=O)Nc1ccccc1F (stereo not drawn)	none
COc1cccc(C(=O)NNC2=C(C(=O)C(F)(F)F)CCC2)c1	SR-BI HDL uptake 113 (no result: PKA-R1A activ, PKA-R2B act)
Nc1ccccc1C(=O)NNC1=C(C(=O)C(F)(F)F)CCC1	SR-BI HDL uptake 98
O=C(Nn1cnc2ccccc2c1=O)c1ccc(Cl)c([N+](=O)[O-])c1	none
Cc1nc(-c2ccc(Cl)cc2)sc1C1(C)CC(c2ccc(OC(F)(F)F)cc2)=NO1 (stereo not drawn)	none
O=[N+]([O-])c1ccc(-c2nc(Nc3ccc(O)cc3)c3ccccc3n2)cc1	SR-BI HDL uptake 91
Clc1cccc(-c2cc3nc4c(c(N5CCN(c6cnccn6)CC5)n3n2)CCCC4)c1	none (no result: SR-BI HDL uptake, SR-BI DiI-HDL act)
Cc1ccccc1NS(=O)(=O)c1cc(C(N)=O)ccc1C	none
CCC(C)Sc1ccc(-c2nc3cc(C)ccn3c2NC2CCCCC2)cc1 (stereo not drawn)	SR-BI HDL uptake 80.5
Cc1ccc2nc(N(CCN(C)C)C(=O)c3cc(Cl)sc3Cl)sc2c1	none
CCOC(=O)c1cnc(SCc2nc(N)nc(Nc3ccc(F)cc3)n2)nc1N	dFosB act inconclusive
N#Cc1c(NC(=O)/C=C/c2ccco2)sc2c1CCCC2	SR-BI HDL uptake 80.1
COC(=O)c1sc(NC(=O)c2cccc([N+](=O)[O-])c2)c(C(N)=O)c1C	none
Cc1cc(Nc2ccc(Cl)cc2)nc(NCc2ccccc2)n1	dFosB act 38.0
CCOC(=O)c1cc(C(=O)Nc2sc3c(c2C#N)CCCC3)nn1C	SR-BI HDL uptake 76
CCN1/C(=C\C(=S)Nc2ccccc2)Sc2ccccc21	SR-BI HDL uptake 81
COc1ccc(C(=O)N2CCN(c3ccc(NC(=O)c4ccco4)cc3)CC2)cc1	none
COc1cc(C(=O)Nc2ccc(NC(C)=O)cc2)ccc1OCc1ccccc1	SR-BI HDL uptake 78.2
CCN1C(=O)C(=CC=CN(C)c2ccccc2)SC1=S	none (no result: SR-BI HDL uptake, CDK5 p35 inh, SR-BI DiI-HDL act, dFosB act)
CCCN1C(=O)/C(=C/c2ccc(C)o2)SC1=Nc1ccc(OC)cc1	none
CCOC(=O)C1CCN(C(=O)CN2C(=O)COc3ccc(C(C)(C)C)cc32)CC1	none
CCOC(=O)C1=C(COC(=O)C2(C)CC2(Cl)Cl)NC(=O)NC1c1ccc(OC)cc1 (stereo not drawn)	SR-BI HDL uptake 73
COc1cc(NC(=O)CCC(=O)c2cccs2)cc(OC)c1	none
COc1ccccc1C1CC(c2ccc(Br)cc2)=NN1C(=O)c1cccnc1 (stereo not drawn)	SR-BI HDL uptake 73.8
O=[N+]([O-])c1ccc(S(=O)(=O)Nc2nc3ccccc3nc2Nc2ccccc2)cc1	SR-BI HDL uptake 78 (no result: PKA-R1A activ, PKA-R2B act)
Cc1ccc(C(=O)Nc2ccc(C(=O)N/N=C/c3ccccn3)cc2)cc1	SR-BI HDL uptake 76
CCOC(=O)N1CCN(C(=S)NC(=O)c2cncc(Br)c2)CC1	SR-BI DiI-HDL act 69
Cc1ccc(C(=O)N/C(=C/c2ccc(-c3cccc([N+](=O)[O-])c3)o2)C(=O)NC(C)C)cc1	SR-BI HDL uptake 83
COCCNC(=O)c1cc2c(-c3ccc(Cl)cc3)nn(C)c2s1	SR-BI HDL uptake 87

Compound activity: PubChem, several laboratories
